Measured values as given in ChEMBL document CHEMBL1817572, “New, potent, selective, and short-acting peptidic V1a receptor agonists” (J Med Chem, 2011).
Bridge positions count the residues as written; N and C are the ends. Square brackets hold non-standard residues; d marks the D form. Peptide text beside a SMILES is read from it. Ala(4-thiazolyl) = N[C@@H](Cc1cscn1)C(=O)O; Ala(cPent) = N[C@@H](CC1CCCC1)C(=O)O; Orn(Pr) = CCCNCCC[C@H](N)C(=O)O; 3Thi = N[C@@H](Cc1ccsc1)C(=O)O; Dab = NCC[C@H](N)C(=O)O

Columns and labels:
Vasopressin V1a receptor [1] = molecular target: T1, Vasopressin V1a receptor (Homo sapiens, UniProt P37288); experiment: Agonist activity at recombinant human vasopressin V1a receptor expressed in HEK293 cells by luciferase reporter gene assay; type: functional, cell-based; conditions: read-out: EC50
Target sequence in this assay (P37288 whole entry): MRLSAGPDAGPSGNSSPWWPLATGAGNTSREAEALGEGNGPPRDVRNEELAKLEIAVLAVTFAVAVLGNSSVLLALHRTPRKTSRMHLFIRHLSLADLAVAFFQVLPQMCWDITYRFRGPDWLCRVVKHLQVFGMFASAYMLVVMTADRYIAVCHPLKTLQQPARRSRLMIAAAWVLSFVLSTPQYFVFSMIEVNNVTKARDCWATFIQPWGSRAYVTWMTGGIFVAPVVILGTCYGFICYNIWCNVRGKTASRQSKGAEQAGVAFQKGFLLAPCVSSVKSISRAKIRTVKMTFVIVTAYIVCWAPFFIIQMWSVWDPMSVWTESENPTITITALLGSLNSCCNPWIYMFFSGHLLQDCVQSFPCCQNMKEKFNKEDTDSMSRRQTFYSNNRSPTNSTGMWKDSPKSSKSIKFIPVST

[2] = molecular target: Vasopressin V1a/V2 (Homo sapiens) (UniProt P30518+P37288); experiment: Selectivity ratio of EC50 for human vasopressin V2 receptor to EC50 for human vasopressin V1a receptor
Oxytocin receptor = molecular target: T2, Oxytocin receptor (Homo sapiens, UniProt P30559); experiment: Agonist activity at human OT receptor expressed in CHO-K1 cells by luciferase reporter gene assay; type: functional, cell-based
T2 sequence (P30559 whole entry): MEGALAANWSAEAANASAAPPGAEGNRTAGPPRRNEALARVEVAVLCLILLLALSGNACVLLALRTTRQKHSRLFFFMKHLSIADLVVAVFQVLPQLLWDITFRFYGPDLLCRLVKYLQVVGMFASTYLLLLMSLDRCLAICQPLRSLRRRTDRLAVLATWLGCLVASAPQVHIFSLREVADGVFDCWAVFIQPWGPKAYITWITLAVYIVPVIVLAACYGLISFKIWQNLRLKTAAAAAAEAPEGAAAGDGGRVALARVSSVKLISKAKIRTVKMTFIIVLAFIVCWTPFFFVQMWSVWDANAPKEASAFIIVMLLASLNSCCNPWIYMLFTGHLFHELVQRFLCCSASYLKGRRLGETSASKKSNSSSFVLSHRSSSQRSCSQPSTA

Vasopressin V1b receptor = molecular target: T3, Vasopressin V1b receptor (Homo sapiens, UniProt P47901); experiment: Agonist activity at recombinant human vasopressin V1b receptor expressed in Flp-In-293 cells by luciferase reporter gene assay; type: functional, cell-based
T3 sequence (P47901 whole entry): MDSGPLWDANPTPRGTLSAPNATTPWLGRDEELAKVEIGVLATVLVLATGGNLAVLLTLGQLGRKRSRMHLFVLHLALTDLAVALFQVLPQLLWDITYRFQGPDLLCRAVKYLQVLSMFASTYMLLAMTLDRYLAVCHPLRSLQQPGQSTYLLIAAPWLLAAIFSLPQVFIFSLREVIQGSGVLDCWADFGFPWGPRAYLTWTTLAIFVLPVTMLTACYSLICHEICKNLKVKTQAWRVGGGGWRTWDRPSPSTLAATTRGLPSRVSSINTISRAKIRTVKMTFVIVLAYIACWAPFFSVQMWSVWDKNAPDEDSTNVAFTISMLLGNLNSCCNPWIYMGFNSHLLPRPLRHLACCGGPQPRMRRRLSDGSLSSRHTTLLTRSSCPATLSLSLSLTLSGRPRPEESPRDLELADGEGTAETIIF
Outline: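 Reporter gene assays in HEK293 cells transiently cotransfected with V1a (human or rat) or human V2 receptor vector plus NFAT-luciferase (V1a) or CRE-luciferase (V2) reporter; V1b in Flp-In-293 stably expressing receptor, OT in CHO-K1 stably expressing receptor, both transiently transfected with NFAT-luciferase. Two days post-transfection, peptides added for 5 h at 37 °C, lysis with luciferin, luminescence read.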

Rattus norvegicus [3] = experiment: Vasoconstriction in Wistar rat assessed as decay in vasopressive duration of action at 0.3 nmol/kg, iv bolus measured over 10 sec interval; type: functional; design: unit not given here
Homo sapiens [4] = species: Homo sapiens; experiment: Selectivity ratio of EC50 for human vasopressin V1b receptor to EC50 for human vasopressin V1a receptor
Vasopressin V1a receptor [5] = molecular target: Vasopressin V1a receptor (Rattus norvegicus, UniProt P30560); experiment: Agonist activity at recombinant rat vasopressin V1a receptor expressed in HEK293 cells by luciferase reporter gene assay; type: functional, cell-based; conditions: read-out: EC50
Vasopressin V2 receptor [6] = molecular target: T4, Vasopressin V2 receptor (Homo sapiens, UniProt P30518); experiment: Agonist activity at recombinant human vasopressin V2 receptor expressed in HEK293 cells by luciferase reporter gene assay; type: functional, cell-based
Homo sapiens [7] = species: Homo sapiens; experiment: Selectivity ratio of EC50 for human oxytocin receptor to EC50 for human vasopressin V1a receptor
Vasopressin V1a receptor [8] = molecular target: T1, Vasopressin V1a receptor; experiment: Partial agonist activity at recombinant human vasopressin V1a receptor expressed in HEK293 cells by luciferase reporter gene assay; type: functional, cell-based
Outline: (§1)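 Same luciferase reporter systems (OT in stable CHO-K1, V1b in stable Flp-In-293, each with transient NFAT-luciferase; V1a in HEK293 with NFAT-luciferase, V2 in HEK293 with CRE-luciferase). Peptides added for 5 h at 37 °C two days post-transfection, luminescence read. Partial agonism means efficacy <70%.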
Target sequence in this assay (P37288 whole entry, looked up): as the sequence (P37288 whole entry) above

[9] = molecular target: T5, Vasopressin V1b receptor (Homo sapiens) (UniProt P47901); experiment: Partial agonist activity at recombinant human vasopressin V1b receptor expressed in Flp-In-293 cells by luciferase reporter gene assay; type: functional, cell-based; outline: as §1
T5 sequence (whole entry): T3 sequence (P47901 whole entry)

[10] = molecular target: T6, Oxytocin receptor (Homo sapiens) (UniProt P30559); experiment: Partial agonist activity at human OT receptor expressed in CHO-K1 cells by luciferase reporter gene assay; type: functional, cell-based; outline: as §1
T6 sequence (whole entry): T2 sequence (P30559 whole entry)

Vasopressin V2 receptor [11] = molecular target: T4, Vasopressin V2 receptor; experiment: Partial agonist activity at recombinant human vasopressin V2 receptor expressed in HEK293 cells by luciferase reporter gene assay; type: functional, cell-based; outline: as §1
Rattus norvegicus [12] = experiment: Vasoconstriction in Wistar rat assessed as assessed as decay in vasopressive duration of action at 3 nmol/kg, iv bolus measured over 10 sec interval; type: functional
Outline: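 Fasted male Wistar rats (206–340 g) under isoflurane, then thiobutabarbital 150 mg/kg ip, ventilated, 37–38 °C, with carotid pressure and jugular dosing. Dibenamine 1.8 mg/rat iv pretreatment. Sequence: iv boluses (0.5 mL/kg) of heparinized vehicle, then two reference doses of 0.1 nmol/kg, then two test doses; one matches the reference diastolic pressure rise. Relative duration = reference decay rate / test decay rate; mean ± SEM.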

T4 sequence (P30518 whole entry): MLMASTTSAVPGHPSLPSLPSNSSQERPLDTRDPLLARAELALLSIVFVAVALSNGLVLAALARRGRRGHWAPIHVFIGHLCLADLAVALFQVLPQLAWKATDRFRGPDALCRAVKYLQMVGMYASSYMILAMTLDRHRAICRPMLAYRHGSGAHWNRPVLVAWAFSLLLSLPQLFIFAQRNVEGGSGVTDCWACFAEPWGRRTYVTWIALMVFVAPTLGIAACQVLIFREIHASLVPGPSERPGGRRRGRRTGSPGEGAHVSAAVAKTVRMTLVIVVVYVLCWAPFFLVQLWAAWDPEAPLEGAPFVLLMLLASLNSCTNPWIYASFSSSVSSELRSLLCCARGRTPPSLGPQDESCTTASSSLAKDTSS
Vasopressin V1a/V2 (Homo sapiens), sequence (P30518 whole entry, looked up): as the sequence (P30518 whole entry) above
Vasopressin V1a/V2 (Homo sapiens), sequence (P37288 whole entry, looked up): as the sequence (P37288 whole entry) above
Vasopressin V1a receptor (Rattus norvegicus, UniProt P30560), sequence (P30560 whole entry): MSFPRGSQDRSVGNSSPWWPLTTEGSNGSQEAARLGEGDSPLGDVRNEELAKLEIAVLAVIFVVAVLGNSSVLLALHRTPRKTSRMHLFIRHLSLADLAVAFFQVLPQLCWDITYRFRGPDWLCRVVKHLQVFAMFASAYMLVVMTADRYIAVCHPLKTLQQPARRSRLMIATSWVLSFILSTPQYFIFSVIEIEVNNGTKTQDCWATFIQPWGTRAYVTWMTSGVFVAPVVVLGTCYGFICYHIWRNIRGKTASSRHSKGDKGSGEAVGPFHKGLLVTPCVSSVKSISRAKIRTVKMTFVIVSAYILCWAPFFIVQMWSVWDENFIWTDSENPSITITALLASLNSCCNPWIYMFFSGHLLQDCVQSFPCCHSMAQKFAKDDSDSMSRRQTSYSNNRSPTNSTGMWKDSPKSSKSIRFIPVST

Row | Compound | EC50 (Vasopressin V1a receptor [1]) [nM] | Ratio EC50 [2] | EC50 (Oxytocin receptor; read-out: EC50) [nM] | EC50 (Vasopressin V1b receptor; read-out: EC50) [nM] | Time (Rattus norvegicus [3]) | Ratio EC50 (Homo sapiens [4]) | EC50 (Vasopressin V1a receptor [5]) [nM] | EC50 (Vasopressin V2 receptor [6]; read-out: EC50) [nM] | Ratio EC50 (Homo sapiens [7]) | EC50 (Oxytocin receptor; cho-k1, read-out: EC50) [nM] | EC50 (Oxytocin receptor; read-out: pEC50 (converted)) [nM] | EC50 (Vasopressin V1b receptor; flp-in-293, read-out: EC50) [nM] | EC50 (Vasopressin V1b receptor; read-out: pEC50 (converted)) [nM] | Efficacy (Vasopressin V1a receptor [8]) [%] | EC50 (Vasopressin V2 receptor [6]; hek293, read-out: EC50) [nM] | EC50 (Vasopressin V2 receptor [6]; read-out: pEC50 (converted)) [nM] | Efficacy [9] [%] | Efficacy [10] [%] | Efficacy (Vasopressin V2 receptor [11]) [%] | Time (Rattus norvegicus [12]) [unitless ratio]
1 | CCCNCCC[C@H](NC(=O)[C@@H]1CCCN1C(=O)[C@@H]1CSSC[C@H](N)C(=O)N[C@@H](Cc2ccccc2)C(=O)N[C@@H]([C@@H](C)CC)C(=O)N[C@@H](CCC(N)=O)C(=O)N[C@@H](CC(N)=O)C(=O)N1)C(=O)NCC(N)=O (H-CFIQNCP[Orn(Pr)]G-NH2; disulfide 1-6) | 0.21 | 660 | 32 | 38 | 1.9 | 180 | 0.1 | 140 | 150 | – | – | – | – | – | – | – | – | – | – | –
2 | CC[C@H](C)[C@@H]1NC(=O)[C@H](Cc2cnc[nH]2)NC(=O)[C@@H](N)CSSC[C@@H](C(=O)N2CCC[C@H]2C(=O)N[C@@H](CCN)C(=O)NCC(N)=O)NC(=O)[C@H](CC(N)=O)NC(=O)[C@H](CCC(N)=O)NC1=O (H-CHIQNCP[Dab]G-NH2; disulfide 1-6) | 510 | > 19 | – | – | – | > 19 | – | – | > 19 | > 10000 | > 10000 | > 10000 | > 10000 | < 70 | > 10000 | > 10000 | – | – | – | –
3 | CC[C@H](C)[C@@H]1NC(=O)[C@H](Cc2ccsc2)NC(=O)[C@@H](N)CSSC[C@@H](C(=O)N2CCC[C@H]2C(=O)N[C@@H](CCN)C(=O)NCC(N)=O)NC(=O)[C@H](CC(N)=O)NC(=O)[C@H](CCC(N)=O)NC1=O (H-C[3Thi]IQNCP[Dab]G-NH2; disulfide 1-6) | 0.61 | 320 | 30 | 50 | – | 81 | – | 200 | 49 | – | – | – | – | – | – | – | < 70 | < 70 | – | –
4 | CC[C@H](C)[C@@H]1NC(=O)[C@H](Cc2cscn2)NC(=O)[C@@H](N)CSSC[C@@H](C(=O)N2CCC[C@H]2C(=O)N[C@@H](CCN)C(=O)NCC(N)=O)NC(=O)[C@H](CC(N)=O)NC(=O)[C@H](CCC(N)=O)NC1=O (H-C[Ala(4-thiazolyl)]IQNCP[Dab]G-NH2; disulfide 1-6) | 19 | 130 | 1200 | 430 | – | 22 | – | 2500 | 63 | – | – | – | – | – | – | – | – | < 70 | < 70 | –
5 | CC[C@H](C)[C@@H]1NC(=O)[C@H](CC2CCCC2)NC(=O)[C@@H](N)CSSC[C@@H](C(=O)N2CCC[C@H]2C(=O)N[C@@H](CCN)C(=O)NCC(N)=O)NC(=O)[C@H](CC(N)=O)NC(=O)[C@H](CCC(N)=O)NC1=O (H-C[Ala(cPent)]IQNCP[Dab]G-NH2; disulfide 1-6) | 0.8 | 1500 | – | 20 | – | 25 | 4.2 | 1200 | > 12000 | > 10000 | > 10000 | – | – | – | – | – | – | – | – | 2.3
6 | CC[C@H](C)[C@@H]1NC(=O)[C@H](Cc2ccccc2)NC(=O)[C@@H](N)CSSC[C@@H](C(=O)N2CCC[C@H]2C(=O)N[C@@H](CCCNC(C)C)C(=O)NCC(N)=O)NC(=O)[C@H](CC(N)=O)NC(=O)[C@H](CCCC(N)=O)NC1=O [SELEPRESSIN] | 2.4 | 1100 | 1100 | 340 | 1.4 | 140 | 0.55 | 2700 | 450 | – | 1100 | – | – | – | – | – | – | < 70 | < 70 | –
